# Screening results as filed in PubChem.
# T cell HTS: T cell immune modulation candidate. 2C CD8+ T cell-vesicle binding, flow cytometry; active compounds read low. response (vesicle binding), % at 7 µM. AID 2052. 0.068% of 330,000 active;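 active = response, share of CD8 T cells binding vesicles, and their 90th percentile fluorescence all below set limits, cut at about 80% in these data, passing the limit was not always enough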;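 note: values below 100% mean blocked vesicle binding to the CD8+ T cells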
#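 Benchmarks: naked versus QL9-loaded vesicles / Assay system: purified 2C TCR transgenic mouse naive CD8+ T cells / Technique: high-throughput flow cytometry with anti-B7-1 and anti-CD8 staining / Timing: Cell–vesicle co-incubation 1.5 h at 37 °C, staining 20 min on ice / Read-out: percent CD8+ FL2 mean versus row control / Probe or stimulus: QL9-loaded Drosophila micro-vesicles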
# EP2 mod: EP2 receptor (human) modulation; 0.83% of 260,000 active; induction, % at 25 µM; P43116; EP2-expressing cells, cAMP HTRF FRET, PGE2 co-stimulation;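 active = compounds whose cAMP rise, as percent of the full-agonist control response, exceeds 60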;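 note: rat C6 glioma line stably carrying human EP2 under a CMV promoter; the protocol text gives 20 µM as final concentration; 100% = response of wells given 1 µM PGE2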
# Target sequence (P43116 whole entry, looked up): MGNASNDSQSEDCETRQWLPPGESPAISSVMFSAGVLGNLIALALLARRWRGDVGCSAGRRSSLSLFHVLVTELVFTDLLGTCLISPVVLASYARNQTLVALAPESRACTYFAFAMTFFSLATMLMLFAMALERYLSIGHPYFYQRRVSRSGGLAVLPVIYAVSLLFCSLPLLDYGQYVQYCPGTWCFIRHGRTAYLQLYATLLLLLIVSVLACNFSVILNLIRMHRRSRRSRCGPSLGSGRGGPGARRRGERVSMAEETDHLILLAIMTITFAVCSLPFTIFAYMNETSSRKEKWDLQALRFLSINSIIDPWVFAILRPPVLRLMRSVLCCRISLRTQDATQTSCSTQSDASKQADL
# MC4R barr agon: activates human MC4R beta-arrestin recruitment. U2OS MC4R beta-arrestin complementation, luminescence; percent of melanotan II response, DMSO zero. 0.98% of 360,000 active. AID 540308. P32245. activation, % at 8.9 µM;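 active = activation above a per-plate cutoff, the mean activation of sample wells on that plate plus 3 SD, cut at about 8% in these data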
# Target sequence (P32245 whole entry, looked up): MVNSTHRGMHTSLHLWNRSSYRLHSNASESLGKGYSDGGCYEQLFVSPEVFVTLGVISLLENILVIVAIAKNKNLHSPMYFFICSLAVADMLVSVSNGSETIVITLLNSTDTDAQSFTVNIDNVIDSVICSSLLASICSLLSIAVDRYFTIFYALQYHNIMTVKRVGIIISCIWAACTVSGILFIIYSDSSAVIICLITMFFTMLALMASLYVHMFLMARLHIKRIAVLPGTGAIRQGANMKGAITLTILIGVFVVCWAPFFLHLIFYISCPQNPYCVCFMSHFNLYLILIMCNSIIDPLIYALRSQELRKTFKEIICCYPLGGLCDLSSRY
# Exocytosis inh: blocks lytic granule exocytosis; TALL-104 LAMP-1 surface exposure, flow cytometry; cells stimulated with thapsigargin and PMA; inhibition, % at 10 µM; 0.66% of 360,000 active; AID 651702;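 active = inhibition above about 55%, limit read from the data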
# PGE2 EP2 inh: blocks the human prostaglandin E2 receptor EP2 | P43116 | C6 glioma cells expressing human EP2, cAMP TR-FRET; cells stimulated with saturating PGE2 | inhibition, % at 25 µM | 0.52% of 260,000 active | AID 1422;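 active = percent inhibition above 40 after rounding to a whole number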;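 note: rat C6 glioma host cells with rolipram phosphodiesterase inhibitor present; the protocol text gives 20 µM as final concentration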
# MC4R antagonist: blocks human MC4R cAMP signaling; P32245; 0.48% of 360,000 active; inhibition, % at 6.5 µM; MC4R-expressing cells, MTII-stimulated cAMP, LANCE TR-FRET;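 active = inhibition above its plate's cutoff, the mean of tested wells on that plate plus 3 SD, cut at about 29% in these data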;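 note: 0% = Melanotan II alone and 100% = Melanotan II plus saturating MCL0020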
#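 Material: human MC4R-expressing U2OS cells. Probe or stimulus: Melanotan II challenge. Dosing: 6.5 µM single dose. Times: 30-min compound, 1-h challenge, 1-h detection, room temperature. Technique: TR-FRET with Eu-cAMP and labeled anti-cAMP, 671 nm. Replication: singlicate.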
# MC4R barr ag: human MC4R beta-arrestin agonism confirmation; shares compounds with MC4R barr agon; U2OS MC4R beta-arrestin recruitment, luminescence; scaled DMSO 0%, Melanotan II 100%; activation, % at 8.9 µM; 31% of 2,400 active; AID 602192;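 active = mean activation across replicates above the hit cutoff set in the earlier primary screen, cut at about 8% in these data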
# MOR DOR agonist: counter-screen for MC4R agonists: agonists of mu-delta opioid heterodimer; shares compounds with MC4R barr agon; U2OS PathHunter beta-arrestin, beta-gal luminescence; percent of deltorphin B response, DMSO zero; activation, % at 9.2 µM; 5.8% of 2,400 active;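 active = mean activation across replicates exceeds the hit threshold derived in the earlier primary screen, cut at about 18% in these data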;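 note: 100% = deltorphin B at 0.9 µM final and 0% = DMSO alone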
# The depositor's hits bear a star; i = inactive; x = not tested or not shown. A selection: hits, their analogues and other compounds. The true share with any hit is near 2.6%.
SMILES,T cell HTS,EP2 mod,MC4R barr agon,Exocytosis inh,PGE2 EP2 inh,MC4R antagonist,MC4R barr ag,MOR DOR agonist
O=C(Nc1ccc(Oc2ccc(S(=O)(=O)N3CCOCC3)cn2)cc1)c1ccco1,428,-26,0,1,8,0,x,x
CC(/C=N/NC(=O)c1cccs1)=C\c1ccccc1,142,5,16*,17,8,-15,2,9
CCCc1cc(=O)oc2cc(OCC(=O)NCCc3c[nH]c4ccccc34)ccc12,210,x,17*,-8,x,4,14*,25*
CCOC(=O)C1=C(C)N(C)C(C)=C(C(=O)OCC)C1c1ccncc1,134,10,-2,-1,16,2,x,x
Cc1ccc(-n2nnnc2SCC(=O)Nc2nc(-c3ccc(F)cc3)cs2)cc1C,x,-8,24*,0,1,3,13*,4
COc1ccc(CNC(=O)C(CC(C)C)NC(=O)c2ccccc2C)cc1 (stereo not drawn),156,x,1,2,x,22,x,x
O=C(Nc1ccc(N2CCCC2)cc1)c1cccc(Cl)c1,192,x,11*,-3,x,-5,0,11
N#C/C(=C(/O)COC(=O)CSc1ccc(Cl)cc1)c1nc2ccccc2[nH]1,396,-8,9.7*,0,11,3,-4,4
Cc1cccc2cc3c(NC(=O)c4ccccn4)nn(C)c3nc12,404,12,13*,0,9,-3,2,4
CCN(CCn1cccn1)C(=O)CCc1nnc(CCCc2ccccc2)o1,175,-3,-1,-1,2,5,x,x
Nc1c(N=Nc2cccc(Cl)c2)c(=O)[nH]n1-c1ccccc1,150,-28,13*,-5,22,7,6,4
Cc1ccc(C)c(OCCC(=O)OCC(=O)NCCNC(=O)COC(=O)CCOc2cc(C)ccc2C)c1,322,x,11*,0,x,-4,1,5
O=C(NCCc1ccccc1)c1noc2c1CCc1ccccc1-2,437,-67,13*,-2,4,6,1,4
C=CCNC(=O)NC(=O)CSc1nc2cc([N+](=O)[O-])ccc2n1-c1cccc(C(F)(F)F)c1,i,23,11*,-1,2,7,3,6
Cc1nc(NC(=O)COC(=O)C2CC2C)c(Cl)cc1Cl (stereo not drawn),264,x,-1,3,x,11,x,x
O=C(CCN1C(=O)/C(=C/C=C/c2ccccc2)SC1=S)Nc1ccccn1,179,11,34*,0,7,14,22*,12
COc1ccc(-c2cc(NC(C)=O)c3ncc(-c4ccc(OC)c(OC)c4)n3c2)cc1OC,x,x,15*,36,x,11,23*,2
Cc1ccc(OS(=O)(=O)c2cn(C)c(=O)n(C)c2=O)cc1C,205,4,-1,-1,8,4,x,x
O=C(Nc1ccc(NC(=O)C2CCCCC2)nc1)c1cccs1,190,-32,-1,4,26,0,x,x
NCCSc1nc(-c2ccccc2)c(-c2ccccc2)o1,x,42,x,x,10,x,x,x
COc1ccc(Cc2nn3c(-c4cc(OC)c(OC)c(OC)c4)nnc3s2)cc1,406,39,-2,1,11,-38,x,x
C#CCOCCOCCOCCNc1nc(N2CCN(C(=O)[C@H](Cc3ccc(O)cc3)n3cc([C@@H](N)C(C)CC)nn3)CC2)nc(N2CCN(C(=O)[C@H](CCCCN)n3cc([C@@H](N)CC(C)C)nn3)CC2)n1 (stereo partly drawn),655,10,x,x,x,x,x,x
Cc1cc(Br)c(OCc2ccc(C(=O)N/N=C3\CC(=O)CC(C)(C)C3)cc2)c(Br)c1,0,35,4,0,2,7,x,x
O=C(c1nc2ccccn2c1CNCCCn1nnc2ccccc21)N1CCOCC1,202,-3,-1,-3,2,10,x,x
O=C(COC(=O)c1ccc2ncsc2c1)Nc1cc([N+](=O)[O-])ccc1Cl,451,x,23*,3,x,1,8,13
SMILES,T cell HTS,EP2 mod,MC4R barr agon,Exocytosis inh,PGE2 EP2 inh,MC4R antagonist,MC4R barr ag,MOR DOR agonist
COc1ccc(CNC(=O)Nc2nc(C(N)Cc3ccc(Cl)cc3)cs2)cc1 (stereo not drawn),x,x,5,16,x,-6,x,x
CCC(CC)c1nnc(NC(=O)CCCN2C(=O)c3ccccc3C2=O)s1,206,-2,-2,2,14,-5,x,x
Cc1ccc(N(C(=O)CNC(=O)c2ccco2)C(C(=O)NCC2CCCO2)c2ccccc2)cc1C (stereo not drawn),230,x,1,-3,x,6,x,x
COCCCNC(=O)c1nc2c(nnn2Cc2cc(C)ccc2C)c(=O)[nH]1,356,8,-1,-2,15,2,x,x
CC(=O)c1cccc(-c2cnc3c(NC=O)cc(-c4ccccc4)cn23)c1,x,x,9.6*,0,x,-2,13*,4
Cn1c(SCc2cccc([N+](=O)[O-])c2)nc2ccccc2c1=O,132,x,1,1,x,7,x,x
Cc1ccc(C(C)C)c(OCc2nnc(SCC(=O)Nc3ncc(C)s3)n2C)c1,356,43,13*,0,4,-2,6,7
Cc1cccc(C(C)C)c1NC(=O)COC(=O)c1cccc(S(=O)(=O)N2CCc3ccccc3C2)c1,161,7,18*,-1,15,-6,8.6*,7
CCC(c1nnnn1C(C)(C)C)N(Cc1ccco1)Cc1cc2cc(C)ccc2[nH]c1=O (stereo not drawn),x,59,x,x,9,x,x,x
COc1cc(/C=C/C(=O)OCC(=O)Nc2ccccc2Cl)cc(OC)c1OC,764,-26,15*,1,9,1,4,10
O=C(CN1CCCCCC1)NC(c1ccccc1)c1ccccc1,511,x,0,13,x,1,x,x
O=C(NCC(c1ccco1)N1CCc2ccccc21)C(=O)Nc1ccccc1 (stereo not drawn),322,x,11*,0,x,6,1,4
O=c1[nH]ncc(NCCc2ccccc2)c1Cl,434,12,2,-1,9,-3,x,x
CC(C)(C)NC(=O)Cn1c(SCC(=O)NC2CCCC2)nc2ccccc21,258,x,0,14,x,12,x,x
CC(NC(C(=O)c1ccccc1)c1ccccc1)c1ccccc1 (stereo not drawn),x,x,12*,1,x,15,0,6
NC(Cc1ccc(C(F)(F)F)cc1)c1csc(NC(=O)NCCc2ccccc2)n1 (stereo not drawn),x,x,14*,3,x,10,22*,18*
COc1cc(NC(=O)c2ccc3c(c2)C(=O)N(CCC(C)C)C3=O)c(C(=O)O)cc1OC,149,x,0,5,x,7,x,x
CC1Cc2ccccc2N1C(=O)CSc1nn2c(=O)c(C(C)(C)C)nnc2s1 (stereo not drawn),448,38,-2,-1,8,12,x,x
Cc1ccc(C(C)C)c(OCc2nn(CC(=O)c3ccc(OC(F)F)cc3)c3[n+]2CCCCC3)c1,383,15,20*,9,7,16,14*,25*
